The source of these data is ChEMBL document CHEMBL1151818, “Antimalarial peptides from marine cyanobacteria: isolation and structural elucidation of gallinamide A” (J Nat Prod, 2009).

For data set [1], the system named is Trypanosoma cruzi. Kind of data set: Antitrypanosomal activity against Trypanosoma cruzi at 16.9 uM. Format: functional, organism-based. The essentials: (§1)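 In vitro assay; 16.9 µM was the highest concentration tested.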
In data set [2] the test system is Plasmodium falciparum. The data set can be described thus: Antimalarial activity against chloroquine-resistant Plasmodium falciparum W2. It counts as functional, organism-based.
Data set [3] has as its system NCI-H460. The data set can be described thus: Cytotoxicity against human NCI-H460 cells. Format: functional. Conditions: read-out: TC50 (the source's name). The essentials: as §1
The subject of data set [4] is N2a. The data set can be described thus: Cytotoxicity against mouse Neuro2a cells at 16.9 uM. Format: functional, cell-based. The essentials: as §1
The test system of data set [5] is Leishmania donovani. The data set can be described thus: Antileishmanial activity against Leishmania donovani. It counts as functional, organism-based.
Data set [6] in a line: Cytotoxicity against african green monkey Vero cells. The note with it: chlorocebus sabaeus, read-out: TC50 (the source's name). It counts as cell-based.
For data set [7], the system named is NCI-H460. Kind of data set: Cytotoxicity against human NCI-H460 cells at 16.9 uM. It counts as functional, cell-based. The method in brief:
as §1

pIC50: −log10 of the molar value. Active and inactive are the calls of the source. The rule behind the calls is not given here. Non-standard residues stand in square brackets, D forms with d. Residues, ends and D or L forms follow the SMILES beside them. *: point of attachment. X1 = COC1=CC(=O)N(C(=O)[C@@H](O*)C(C)C)[C@H]1Cc1ccccc1; NMe2Val = CC(C)[C@@H](C(=O)*)N(C)C; NMeV = CN[C@H](C(=O)O)C(C)C A value given as a limit tells only on which side of the number the result lay.

The term pIC50 denotes the negative decadic logarithm of the IC50, by convention in mol/L. As to `CC1CS(=O)(=O)CCN1/N=C/c1ccc([N+](=O)[O-])o1` (stereo not given) [NIFURTIMOX], the pIC50 in data set [1] is 4.87.

On to `COC1=CC(=O)N(C(=O)[C@@H](OC(=O)[C@@H]2CCCN2C(=O)[C@@H]2CCCN2C(=O)[C@H](C(C)C)N(C)C(=O)[C@@H](NC(=O)[C@H](C(C)C)N(C)C)C(C)C)C(C)C)[C@H]1Cc1ccccc1` [DOLASTATIN 15] (NMe2Val-V[NMeV]PP-X1), for which the result in data set [2] was Active. The CC50 in data set [3] worked out at 0.0024 µM.

Regarding `CC[C@H](C)[C@@H](C(=O)O[C@@H](CC(C)C)C(=O)N[C@@H](CC(C)C)C(=O)N[C@@H](C)/C=C/C(=O)N1C(=O)C=C(OC)[C@@H]1C)N(C)C` [GALLINAMIDE A], the result in data set [4] and in data set [7] was inactive. Moreover, the pIC50 was 5.08 in data set [2], 5.03 in data set [5] and below 4.77 in data set [1]. Further, in data set [6], the CC50 amounted to 10.4 µM.

In turn, `C[C@@H]1[C@H](O)[C@@H](C)/C=C/C=C/C=C/C=C/C=C/C=C/C=C/[C@H](O[C@@H]2O[C@H](C)[C@@H](O)[C@H](N)[C@@H]2O)C[C@@H]2O[C@](O)(C[C@@H](O)C[C@@H](O)[C@H](O)CC[C@@H](O)C[C@@H](O)CC(=O)O[C@H]1C)C[C@H](O)[C@H]2C(=O)O` [AMPHOTERICIN B] gave a pIC50 in data set [5] of 6.99.
